{
  "source": "ChEMBL document CHEMBL1944512",
  "about": "“Discovery of a novel chemotype of potent human ENaC blockers using a bioisostere approach. Part 1: quaternary amines” (Bioorg Med Chem Lett, 2012)",
  "key": {"[1]": {"assay": "Inhibition of human ENaC in HBE cells by short-circuit current technique", "assay_type": "cell-based"}, "[2]": {"assay": "Inhibition of guinea pig ENaCbeta1/gamma1 expressed in FRT cells by short-circuit current technique", "assay_type": "cell-based", "details": "Cavia porcellus", "in_short": "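Fischer rat thyroid cells transiently infected with guinea-pig ENaC were used to measure channel blockade, and the value is reported as an IC50.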"}, "Cavia porcellus": {"system": "Cavia porcellus", "assay": "Blockade of tracheal potential difference in it dosed Dunkin Hartley guinea pig at 1hr", "assay_type": "functional", "details": "Trachea"}, "[3]": {"assay": "Thermodynamic solubility of the compound at pH 4 after 24 hrs of post-equilibriation by shake-flask method", "assay_type": "physicochemical", "details": "buffer, read-out: Therm_solubility"}, "[4]": {"assay": "Thermodynamic solubility of the compound at pH 6.8 after 24 hrs of post-equilibriation by shake-flask method", "assay_type": "physicochemical", "details": "buffer, read-out: Therm_solubility"}, "Homo sapiens": {"species": "Homo sapiens", "assay": "Ratio of amiloride IC50 to compound IC50 for human ENaC"}, "[5]": {"assay": "Thermodynamic solubility of the compound at pH 1 after 24 hrs of post-equilibriation by shake-flask method", "assay_type": "physicochemical", "details": "buffer, read-out: Therm_solubility"}, "[6]": {"assay": "Thermodynamic solubility of the compound at pH 9 after 24 hrs of post-equilibriation by shake-flask method", "assay_type": "physicochemical", "details": "buffer, read-out: Therm_solubility"}, "[7]": {"target": "T1, Voltage-gated inwardly rectifying potassium channel KCNH2 (Homo sapiens, UniProt Q12809)", "T1 sequence (Q12809 whole entry)": "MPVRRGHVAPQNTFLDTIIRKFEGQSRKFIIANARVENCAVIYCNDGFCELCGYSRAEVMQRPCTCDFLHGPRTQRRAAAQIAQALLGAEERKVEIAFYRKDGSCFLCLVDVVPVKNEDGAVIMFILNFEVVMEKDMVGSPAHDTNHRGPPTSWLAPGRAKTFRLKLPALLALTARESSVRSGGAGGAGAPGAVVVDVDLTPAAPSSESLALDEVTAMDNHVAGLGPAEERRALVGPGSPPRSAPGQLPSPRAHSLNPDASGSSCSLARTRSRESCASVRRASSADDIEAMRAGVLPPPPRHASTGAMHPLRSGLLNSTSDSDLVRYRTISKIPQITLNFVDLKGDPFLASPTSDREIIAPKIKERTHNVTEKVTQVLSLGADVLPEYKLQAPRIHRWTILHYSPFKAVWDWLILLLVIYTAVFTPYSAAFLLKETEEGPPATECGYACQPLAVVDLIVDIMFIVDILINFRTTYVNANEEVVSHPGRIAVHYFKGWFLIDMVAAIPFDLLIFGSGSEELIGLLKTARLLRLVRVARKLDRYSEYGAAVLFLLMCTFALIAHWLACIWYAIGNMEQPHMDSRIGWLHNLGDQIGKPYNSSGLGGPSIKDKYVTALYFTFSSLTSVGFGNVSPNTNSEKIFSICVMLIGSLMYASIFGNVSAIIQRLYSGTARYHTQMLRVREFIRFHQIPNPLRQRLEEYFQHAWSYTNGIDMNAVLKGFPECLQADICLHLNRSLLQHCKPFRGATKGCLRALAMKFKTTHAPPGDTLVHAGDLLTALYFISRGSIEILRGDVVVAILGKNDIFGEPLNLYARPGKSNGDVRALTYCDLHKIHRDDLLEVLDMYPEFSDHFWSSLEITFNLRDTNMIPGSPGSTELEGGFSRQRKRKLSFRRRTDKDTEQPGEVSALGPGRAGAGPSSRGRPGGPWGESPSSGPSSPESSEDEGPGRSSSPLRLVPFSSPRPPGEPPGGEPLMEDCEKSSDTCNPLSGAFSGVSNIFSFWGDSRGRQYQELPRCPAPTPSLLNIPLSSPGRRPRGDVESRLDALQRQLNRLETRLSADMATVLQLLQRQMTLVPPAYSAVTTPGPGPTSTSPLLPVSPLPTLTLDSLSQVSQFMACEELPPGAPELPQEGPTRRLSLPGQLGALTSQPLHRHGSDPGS", "assay": "Inhibition of human ERG channel by patch clamp assay"}, "[8]": {"target": "T1, Voltage-gated inwardly rectifying potassium channel KCNH2", "assay": "Binding affinity to human ERG channel"}, "[9]": {"assay": "Permeability from apical to basal side of human Caco2 cells", "assay_type": "ADME, cell-based", "details": "Caco-2, read-out: permeability"}, "[10]": {"assay": "Permeability from basal to apical side of human Caco2 cells", "assay_type": "ADME, cell-based", "details": "Caco-2, read-out: permeability"}, "HBE": {"system": "HBE", "assay": "Inhibition of human ENaC in HBE cells at 30 uM by short-circuit current technique", "assay_type": "cell-based"}},
  "data": [
    {"compound": "N=C(N)NC(=O)c1nc(Cl)c(N)nc1N", "note": "[AMILORIDE]", "values": [
      {"measurement": "IC50", "setting": "[1]", "result": 220, "unit": "nM"},
      {"measurement": "IC50", "setting": "[2]", "result": 540, "unit": "nM"},
      {"measurement": "ED50", "setting": "Cavia porcellus", "result": 0.016, "unit": "mg/kg"}
    ]},
    {"compound": "C[N+](C)(CCCCNC(=O)CCc1ccc(Cl)cc1)CCNC(=O)c1nc(Cl)c(N)nc1N", "values": [
      {"measurement": "IC50", "setting": "[1]", "result": 160, "unit": "nM"}
    ]},
    {"compound": "C[N+](C)(CCNC(=O)c1ccc(Cl)cc1)CCNC(=O)c1nc(Cl)c(N)nc1N", "values": [
      {"measurement": "IC50", "setting": "[1]", "result": 1660, "unit": "nM"}
    ]},
    {"compound": "COc1ccc(CCC[N+](C)(CCCc2ccc(OC)cc2)CCNC(=O)c2nc(Cl)c(N)nc2N)cc1.[Br-]", "values": [
      {"measurement": "IC50", "setting": "[1]", "result": 13, "unit": "nM"},
      {"measurement": "solubility thermodynamic at 24 h", "setting": "[3]", "result": 500, "unit": "µg/mL"},
      {"measurement": "solubility thermodynamic at 24 h", "setting": "[4]", "result": 900, "unit": "µg/mL"},
      {"measurement": "Ratio IC50", "setting": "Homo sapiens", "result": 100},
      {"measurement": "solubility thermodynamic at 24 h", "setting": "[5]", "result": 600, "unit": "µg/mL"},
      {"measurement": "solubility thermodynamic at 24 h", "setting": "[6]", "result": 1000, "unit": "µg/mL"}
    ]},
    {"compound": "C[N+](C)(CCCCNC(=O)CCc1ccc(OCc2ccccc2)cc1)CCNC(=O)c1nc(Cl)c(N)nc1N", "values": [
      {"measurement": "IC50", "setting": "[1]", "result": 80, "unit": "nM"}
    ]},
    {"compound": "C[N+](C)(CCCNC(=O)c1ccc(Cl)cc1)CCNC(=O)c1nc(Cl)c(N)nc1N", "values": [
      {"measurement": "IC50", "setting": "[1]", "result": 740, "unit": "nM"}
    ]},
    {"compound": "C[N+](C)(C)CCNC(=O)c1nc(Cl)c(N)nc1N", "values": [
      {"measurement": "IC50", "setting": "[1]", "result": 5810, "unit": "nM"}
    ]},
    {"compound": "C[N+](C)(CCCNS(=O)(=O)c1ccc(Cl)cc1)CCNC(=O)c1nc(Cl)c(N)nc1N", "values": [
      {"measurement": "IC50", "setting": "[1]", "result": 290, "unit": "nM"}
    ]},
    {"compound": "Cc1ccc(CCC(=O)NCCCC[N+](C)(C)CCNC(=O)c2nc(Cl)c(N)nc2N)cc1", "values": [
      {"measurement": "IC50", "setting": "[1]", "result": 590, "unit": "nM"}
    ]},
    {"compound": "C[N+](C)(CCCCNC(=O)CCc1ccccc1)CCNC(=O)c1nc(Cl)c(N)nc1N", "values": [
      {"measurement": "IC50", "setting": "[1]", "result": 910, "unit": "nM"}
    ]},
    {"compound": "C[N+](C)(CCCCCNC(=O)c1ccc(Cl)cc1)CCNC(=O)c1nc(Cl)c(N)nc1N", "values": [
      {"measurement": "IC50", "setting": "[1]", "result": 750, "unit": "nM"}
    ]},
    {"compound": "C[N+](C)(CCCCNC(=O)Cc1ccc(Cl)cc1)CCNC(=O)c1nc(Cl)c(N)nc1N", "values": [
      {"measurement": "IC50", "setting": "[1]", "result": 720, "unit": "nM"}
    ]},
    {"compound": "N/C(=N\\C(=O)c1nc(Cl)c(N)nc1N)NCc1ccccc1", "note": "[BENZAMIL]", "values": [
      {"measurement": "IC50", "setting": "[1]", "result": 20, "unit": "nM"}
    ]},
    {"compound": "COc1ccc(CCC[N+](CCCc2ccc(OC)cc2)(CCCc2ccc(OC)cc2)CCNC(=O)c2nc(Cl)c(N)nc2N)cc1", "values": [
      {"measurement": "IC50", "setting": "[1]", "result": 37, "unit": "nM"}
    ]},
    {"compound": "C[N+](C)(CCCCCNS(=O)(=O)c1ccc(Cl)cc1)CCNC(=O)c1nc(Cl)c(N)nc1N", "values": [
      {"measurement": "IC50", "setting": "[1]", "result": 960, "unit": "nM"}
    ]},
    {"compound": "C[N+](C)(CCCCNS(=O)(=O)c1ccc(Cl)cc1)CCNC(=O)c1nc(Cl)c(N)nc1N", "values": [
      {"measurement": "IC50", "setting": "[1]", "result": 250, "unit": "nM"}
    ]},
    {"compound": "C[N+](C)(CCCCNC(=O)Cc1ccc(OCc2ccccc2)cc1)CCNC(=O)c1nc(Cl)c(N)nc1N.[Br-]", "values": [
      {"measurement": "IC50", "setting": "[1]", "result": 60, "unit": "nM"},
      {"measurement": "IC50", "setting": "[7]", "result": 10.8, "unit": "µM"},
      {"measurement": "IC50", "setting": "[8]", "result": 330, "unit": "nM"},
      {"measurement": "Papp A→B", "setting": "[9]", "result": 3.33, "unit": "×10⁻⁶ cm/s"},
      {"measurement": "Papp B→A", "setting": "[10]", "result": 2.55, "unit": "×10⁻⁶ cm/s"}
    ]},
    {"compound": "Cc1ccc(CC(=O)NCCCC[N+](C)(C)CCNC(=O)c2nc(Cl)c(N)nc2N)cc1", "values": [
      {"measurement": "IC50", "setting": "[1]", "result": 750, "unit": "nM"}
    ]},
    {"compound": "CN(C)CCCNC(=O)c1nc(Cl)c(N)nc1N", "values": [
      {"measurement": "IC50", "setting": "[1]", "result": 17400, "unit": "nM"}
    ]},
    {"compound": "C[N+](C)(CCCCNC(=O)c1ccc(Cl)cc1)CCNC(=O)c1nc(Cl)c(N)nc1N", "values": [
      {"measurement": "IC50", "setting": "[1]", "result": 510, "unit": "nM"}
    ]},
    {"compound": "CN(C)CCN(C)C(=O)c1nc(Cl)c(N)nc1N", "values": [
      {"measurement": "IC50", "setting": "[1]", "result": "> 30000", "unit": "nM"}
    ]},
    {"compound": "COc1ccc(CCC[N+](C)(C)CCNC(=O)c2nc(Cl)c(N)nc2N)cc1.[Br-]", "values": [
      {"measurement": "IC50", "setting": "[1]", "result": 270, "unit": "nM"},
      {"measurement": "solubility thermodynamic at 24 h", "setting": "[3]", "result": 4900, "unit": "µg/mL"},
      {"measurement": "solubility thermodynamic at 24 h", "setting": "[4]", "result": 5000, "unit": "µg/mL"},
      {"measurement": "IC50", "setting": "[2]", "result": 180, "unit": "nM"},
      {"measurement": "ED50", "setting": "Cavia porcellus", "result": 0.044, "unit": "mg/kg"},
      {"measurement": "Papp A→B", "setting": "[9]", "result": 0.93, "unit": "×10⁻⁶ cm/s"},
      {"measurement": "solubility thermodynamic at 24 h", "setting": "[5]", "result": 4800, "unit": "µg/mL"},
      {"measurement": "Papp B→A", "setting": "[10]", "result": 1.67, "unit": "×10⁻⁶ cm/s"},
      {"measurement": "solubility thermodynamic at 24 h", "setting": "[6]", "result": 4700, "unit": "µg/mL"}
    ]},
    {"compound": "CN(C)CCCCNC(=O)c1nc(Cl)c(N)nc1N", "values": [
      {"measurement": "inhibition", "setting": "HBE", "result": "< 60", "unit": "%"}
    ]},
    {"compound": "Cc1ccc(C(=O)NCCCC[N+](C)(C)CCNC(=O)c2nc(Cl)c(N)nc2N)cc1", "values": [
      {"measurement": "IC50", "setting": "[1]", "result": 880, "unit": "nM"}
    ]},
    {"compound": "C[N+](C)(CCNC(=O)c1nc(Cl)c(N)nc1N)CCNS(=O)(=O)c1ccc(Cl)cc1", "values": [
      {"measurement": "IC50", "setting": "[1]", "result": 1120, "unit": "nM"}
    ]},
    {"compound": "CN(C)CCNC(=O)c1nc(Cl)c(N)nc1N", "values": [
      {"measurement": "IC50", "setting": "[1]", "result": 4780, "unit": "nM"}
    ]},
    {"compound": "C[N+](C)(CCCCNC(=O)Cc1ccccc1)CCNC(=O)c1nc(Cl)c(N)nc1N", "values": [
      {"measurement": "IC50", "setting": "[1]", "result": 950, "unit": "nM"}
    ]},
    {"compound": "C[N+](C)(CCCCNC(=O)c1ccccc1)CCNC(=O)c1nc(Cl)c(N)nc1N", "values": [
      {"measurement": "IC50", "setting": "[1]", "result": 1230, "unit": "nM"}
    ]},
    {"compound": "NCCNC(=O)c1nc(Cl)c(N)nc1N", "values": [
      {"measurement": "IC50", "setting": "[1]", "result": 3970, "unit": "nM"}
    ]},
    {"compound": "CNCCNC(=O)c1nc(Cl)c(N)nc1N", "values": [
      {"measurement": "IC50", "setting": "[1]", "result": 4570, "unit": "nM"}
    ]}
  ]
}
